Source: ChEMBL document CHEMBL4219109, “Design, synthesis and biological evaluation of novel hydroxamic acid based histone deacetylase 6 selective inhibitors bearing phenylpyrazol scaffold as surface recognition motif” (Bioorg Med Chem, 2018)

Key:
Histone deacetylase = assay: Inhibition of HDAC in human HeLa nuclear extract using Boc-Lys-(Ac)-AMC as substrate preincubated for 15 mins followed by substrate addition measured after 60 mins by fluorescence assay; type: protein assay
Histone deacetylase 1 = Histone deacetylase 1 (Homo sapiens, UniProt Q13547); assay: Inhibition of full length recombinant human C-terminal FLAG/His-tagged HDAC1 expressed in baculovirus infected sf9 cells using Boc-Lys-(Ac)-AMC as substrate preincubated for 15 mins followed by substrate addition measured after 60 mins by fluorescence assay
Histone deacetylase 2 = Histone deacetylase 2 (Homo sapiens, UniProt Q92769); assay: (§1) Inhibition of full length recombinant human C-terminal His-tagged HDAC2 expressed in baculovirus infected sf9 cells using Boc-Lys-(Ac)-AMC as substrate preincubated for 15 mins followed by substrate addition measured after 60 mins by fluorescence assay
[1] = biological target: Histone deacetylase 3/Nuclear receptor corepressor 2 (HDAC3/NCoR2) (Homo sapiens, UniProt O15379); assay: as §1, with “HDAC3/N-terminal GST-tagged NCOR2 (395 to 489 residues)” for “HDAC2”
[2] = biological target: T1, Protein deacetylase HDAC6 (Homo sapiens, UniProt Q9UBN7); assay: Inhibition of full length recombinant human N-terminal GST-tagged HDAC6 expressed in baculovirus infected sf9 cells using Boc-Lys-(Ac)-AMC as substrate preincubated for 15 mins followed by substrate addition measured after 60 mins by fluorescence assay
T1 sequence (Q9UBN7 whole entry): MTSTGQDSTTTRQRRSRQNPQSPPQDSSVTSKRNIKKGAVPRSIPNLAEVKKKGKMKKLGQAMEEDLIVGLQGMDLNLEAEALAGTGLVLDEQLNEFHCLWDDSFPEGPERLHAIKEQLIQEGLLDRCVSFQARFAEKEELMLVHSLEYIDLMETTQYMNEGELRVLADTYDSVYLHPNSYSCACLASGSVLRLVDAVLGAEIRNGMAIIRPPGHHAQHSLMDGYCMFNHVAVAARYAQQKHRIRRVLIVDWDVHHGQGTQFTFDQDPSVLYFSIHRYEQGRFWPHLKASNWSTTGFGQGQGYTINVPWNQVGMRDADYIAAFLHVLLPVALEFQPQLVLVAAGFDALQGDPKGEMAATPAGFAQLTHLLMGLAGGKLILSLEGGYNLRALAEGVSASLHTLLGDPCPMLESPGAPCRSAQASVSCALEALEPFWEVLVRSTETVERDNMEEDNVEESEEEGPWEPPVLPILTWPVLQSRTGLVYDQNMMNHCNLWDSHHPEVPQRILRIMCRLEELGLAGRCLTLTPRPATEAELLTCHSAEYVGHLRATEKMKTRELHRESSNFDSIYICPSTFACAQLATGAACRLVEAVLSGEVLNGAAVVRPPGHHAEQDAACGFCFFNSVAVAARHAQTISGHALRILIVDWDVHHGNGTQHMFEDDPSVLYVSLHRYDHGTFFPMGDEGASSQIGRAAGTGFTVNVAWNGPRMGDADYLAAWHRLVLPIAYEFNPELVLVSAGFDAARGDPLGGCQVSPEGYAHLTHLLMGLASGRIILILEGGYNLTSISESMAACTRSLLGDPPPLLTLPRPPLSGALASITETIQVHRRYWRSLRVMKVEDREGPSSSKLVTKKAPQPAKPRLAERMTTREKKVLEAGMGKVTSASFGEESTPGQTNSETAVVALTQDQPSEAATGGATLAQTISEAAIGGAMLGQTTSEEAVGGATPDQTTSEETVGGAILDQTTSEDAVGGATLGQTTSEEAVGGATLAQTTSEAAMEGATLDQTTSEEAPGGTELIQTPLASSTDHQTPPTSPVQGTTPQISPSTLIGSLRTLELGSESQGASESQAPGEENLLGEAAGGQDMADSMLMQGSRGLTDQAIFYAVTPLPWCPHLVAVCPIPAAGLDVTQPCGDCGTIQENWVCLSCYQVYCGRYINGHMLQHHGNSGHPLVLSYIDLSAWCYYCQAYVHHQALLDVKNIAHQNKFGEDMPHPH

Histone deacetylase 8 = biological target: T2, Histone deacetylase 8 (Homo sapiens, UniProt Q9BY41); assay: Inhibition of full length recombinant human C-terminal His-tagged HDAC8 expressed in baculovirus infected sf9 cells using Boc-Lys-(TFA)-AMC as substrate preincubated for 15 mins followed by substrate addition measured after 60 mins by fluorescence assay
T2 sequence (Q9BY41 whole entry): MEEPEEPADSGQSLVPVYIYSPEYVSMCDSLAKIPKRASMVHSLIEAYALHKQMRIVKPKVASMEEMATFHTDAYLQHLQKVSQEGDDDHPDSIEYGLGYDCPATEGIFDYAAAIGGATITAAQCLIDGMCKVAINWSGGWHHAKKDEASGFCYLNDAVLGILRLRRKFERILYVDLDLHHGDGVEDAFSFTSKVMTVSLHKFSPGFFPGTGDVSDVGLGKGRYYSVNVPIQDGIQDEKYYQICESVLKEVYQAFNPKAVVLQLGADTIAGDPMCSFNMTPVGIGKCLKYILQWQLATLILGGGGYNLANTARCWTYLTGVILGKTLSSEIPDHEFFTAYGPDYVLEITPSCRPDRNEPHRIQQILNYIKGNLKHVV

A549 = assay: Antiproliferative activity against human A549 cells after 96 hrs by MTT assay; type: functional
In short: (§2)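 Cells from Shanghai Cell Bank; A549 grown in high-glucose DMEM and HepG2 in MEM, both with 10% FBS plus penicillin/streptomycin, at 37°C in 5% CO₂. Seeded at 1.5-3.5×10⁴ cells/well for 24 h, then given graded compound concentrations for 96 h. MTT solution (2 mg/mL) added for 4 h, formazan dissolved in DMSO, A570 read. Growth expressed as treated/untreated cell number ratio.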

HepG2 = assay: Antiproliferative activity against human HepG2 cells after 96 hrs by MTT assay; type: functional; in short: as §2

Sequence of Histone deacetylase 1 (Q13547 whole entry): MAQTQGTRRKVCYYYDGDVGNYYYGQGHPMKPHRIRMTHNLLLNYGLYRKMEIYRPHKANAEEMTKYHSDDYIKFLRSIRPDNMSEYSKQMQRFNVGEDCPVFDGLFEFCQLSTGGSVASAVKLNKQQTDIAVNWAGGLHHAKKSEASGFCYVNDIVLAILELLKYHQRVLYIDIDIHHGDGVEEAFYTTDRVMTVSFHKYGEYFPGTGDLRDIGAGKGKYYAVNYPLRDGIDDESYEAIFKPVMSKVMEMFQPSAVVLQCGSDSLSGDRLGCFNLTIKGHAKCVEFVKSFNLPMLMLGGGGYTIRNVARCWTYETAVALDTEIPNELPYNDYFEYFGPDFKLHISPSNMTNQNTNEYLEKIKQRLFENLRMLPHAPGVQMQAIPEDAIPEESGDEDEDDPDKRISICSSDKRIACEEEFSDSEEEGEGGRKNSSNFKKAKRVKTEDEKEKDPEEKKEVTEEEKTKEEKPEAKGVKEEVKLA
Sequence of Histone deacetylase 3/Nuclear receptor corepressor 2 (HDAC3/NCoR2) (O15379 whole entry, the tested form may be a part): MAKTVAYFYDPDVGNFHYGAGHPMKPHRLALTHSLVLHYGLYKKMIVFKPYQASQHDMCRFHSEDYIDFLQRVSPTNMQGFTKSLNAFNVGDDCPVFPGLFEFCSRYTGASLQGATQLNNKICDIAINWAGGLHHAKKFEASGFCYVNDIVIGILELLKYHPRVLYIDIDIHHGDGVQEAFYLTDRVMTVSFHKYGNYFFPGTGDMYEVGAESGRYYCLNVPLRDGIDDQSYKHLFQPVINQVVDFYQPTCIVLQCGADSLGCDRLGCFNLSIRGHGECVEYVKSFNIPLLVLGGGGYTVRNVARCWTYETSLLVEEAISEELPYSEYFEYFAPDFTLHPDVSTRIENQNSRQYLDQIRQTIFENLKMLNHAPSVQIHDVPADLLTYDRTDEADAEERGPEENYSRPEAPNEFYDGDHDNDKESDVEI
Sequence of Histone deacetylase 3/Nuclear receptor corepressor 2 (HDAC3/NCoR2) (Q9Y618 whole entry, further chain, the tested form may be a part): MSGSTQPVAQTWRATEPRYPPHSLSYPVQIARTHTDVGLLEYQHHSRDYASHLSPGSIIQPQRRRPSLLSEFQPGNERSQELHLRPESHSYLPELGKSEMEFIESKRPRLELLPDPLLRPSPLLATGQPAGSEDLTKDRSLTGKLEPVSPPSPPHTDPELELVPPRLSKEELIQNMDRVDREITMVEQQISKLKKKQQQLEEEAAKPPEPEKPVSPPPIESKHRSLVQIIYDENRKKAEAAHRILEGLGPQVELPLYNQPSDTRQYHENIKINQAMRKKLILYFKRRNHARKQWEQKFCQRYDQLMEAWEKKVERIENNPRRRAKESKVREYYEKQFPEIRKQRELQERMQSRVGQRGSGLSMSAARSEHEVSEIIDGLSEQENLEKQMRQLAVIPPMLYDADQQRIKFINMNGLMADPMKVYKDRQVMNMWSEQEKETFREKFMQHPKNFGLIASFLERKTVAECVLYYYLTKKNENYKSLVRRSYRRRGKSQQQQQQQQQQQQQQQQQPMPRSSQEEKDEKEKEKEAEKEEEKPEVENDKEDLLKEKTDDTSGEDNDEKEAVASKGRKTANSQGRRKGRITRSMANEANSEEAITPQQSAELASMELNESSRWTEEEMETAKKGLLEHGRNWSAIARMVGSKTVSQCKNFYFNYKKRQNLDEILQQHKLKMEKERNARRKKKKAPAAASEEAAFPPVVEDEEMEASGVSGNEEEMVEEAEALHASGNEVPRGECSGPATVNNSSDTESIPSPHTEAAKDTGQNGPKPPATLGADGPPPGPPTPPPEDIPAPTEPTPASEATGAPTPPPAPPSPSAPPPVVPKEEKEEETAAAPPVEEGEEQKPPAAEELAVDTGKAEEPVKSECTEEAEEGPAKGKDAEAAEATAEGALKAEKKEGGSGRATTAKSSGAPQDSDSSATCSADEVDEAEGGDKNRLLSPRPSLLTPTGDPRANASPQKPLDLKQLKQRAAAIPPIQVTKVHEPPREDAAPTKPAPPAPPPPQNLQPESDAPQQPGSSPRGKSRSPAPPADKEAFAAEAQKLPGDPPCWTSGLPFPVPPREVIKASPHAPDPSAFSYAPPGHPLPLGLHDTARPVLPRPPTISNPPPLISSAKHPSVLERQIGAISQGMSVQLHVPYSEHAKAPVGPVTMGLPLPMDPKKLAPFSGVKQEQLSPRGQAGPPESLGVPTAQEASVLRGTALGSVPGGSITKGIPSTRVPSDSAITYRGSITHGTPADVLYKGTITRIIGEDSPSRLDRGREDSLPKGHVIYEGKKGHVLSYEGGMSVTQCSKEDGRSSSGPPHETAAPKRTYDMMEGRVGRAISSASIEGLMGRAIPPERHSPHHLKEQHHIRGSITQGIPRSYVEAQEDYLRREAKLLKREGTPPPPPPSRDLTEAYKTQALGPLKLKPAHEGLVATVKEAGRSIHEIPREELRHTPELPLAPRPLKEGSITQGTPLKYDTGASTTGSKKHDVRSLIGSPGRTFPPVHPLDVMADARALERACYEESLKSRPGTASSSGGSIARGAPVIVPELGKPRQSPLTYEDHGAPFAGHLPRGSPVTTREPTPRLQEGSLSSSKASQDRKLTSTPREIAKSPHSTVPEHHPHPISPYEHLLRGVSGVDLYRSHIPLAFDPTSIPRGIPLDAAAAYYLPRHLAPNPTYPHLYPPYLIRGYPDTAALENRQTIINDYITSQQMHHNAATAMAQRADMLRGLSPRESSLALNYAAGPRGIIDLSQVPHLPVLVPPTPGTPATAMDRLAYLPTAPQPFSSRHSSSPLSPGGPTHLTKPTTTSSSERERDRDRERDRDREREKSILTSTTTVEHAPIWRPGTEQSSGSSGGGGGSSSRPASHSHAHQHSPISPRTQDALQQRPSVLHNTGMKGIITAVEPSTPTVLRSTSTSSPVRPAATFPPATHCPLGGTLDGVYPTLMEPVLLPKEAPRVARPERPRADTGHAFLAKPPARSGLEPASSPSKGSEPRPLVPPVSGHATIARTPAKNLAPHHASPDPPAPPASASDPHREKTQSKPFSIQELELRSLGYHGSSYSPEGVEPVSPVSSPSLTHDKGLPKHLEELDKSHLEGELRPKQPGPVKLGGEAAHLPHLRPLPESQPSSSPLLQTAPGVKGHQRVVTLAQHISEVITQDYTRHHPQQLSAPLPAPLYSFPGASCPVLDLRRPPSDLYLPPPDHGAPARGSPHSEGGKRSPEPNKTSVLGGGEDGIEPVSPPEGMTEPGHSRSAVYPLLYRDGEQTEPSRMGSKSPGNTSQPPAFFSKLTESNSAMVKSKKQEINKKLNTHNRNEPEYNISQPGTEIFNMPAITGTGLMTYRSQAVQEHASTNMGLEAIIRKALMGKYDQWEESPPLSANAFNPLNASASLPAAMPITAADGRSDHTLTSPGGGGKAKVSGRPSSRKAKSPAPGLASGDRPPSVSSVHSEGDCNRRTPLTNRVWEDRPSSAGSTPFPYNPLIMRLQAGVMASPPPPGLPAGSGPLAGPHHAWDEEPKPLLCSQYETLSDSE
Sequence of Histone deacetylase 2 (Q92769 whole entry, the tested form may be a part): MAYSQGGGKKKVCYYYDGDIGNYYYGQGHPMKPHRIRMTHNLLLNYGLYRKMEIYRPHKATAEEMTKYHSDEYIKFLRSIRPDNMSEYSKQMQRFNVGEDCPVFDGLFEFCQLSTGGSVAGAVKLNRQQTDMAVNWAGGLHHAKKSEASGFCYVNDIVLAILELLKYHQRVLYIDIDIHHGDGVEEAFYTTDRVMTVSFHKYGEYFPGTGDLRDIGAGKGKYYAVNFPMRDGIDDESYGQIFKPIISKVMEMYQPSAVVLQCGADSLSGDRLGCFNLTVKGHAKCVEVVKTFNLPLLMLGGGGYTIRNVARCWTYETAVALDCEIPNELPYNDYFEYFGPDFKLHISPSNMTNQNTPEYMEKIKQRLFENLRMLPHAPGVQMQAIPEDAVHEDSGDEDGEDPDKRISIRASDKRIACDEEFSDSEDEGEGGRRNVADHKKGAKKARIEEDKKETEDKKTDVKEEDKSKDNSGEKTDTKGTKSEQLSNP

| IC50 (Histone deacetylase) | IC50 (Histone deacetylase 1) | IC50 (Histone deacetylase 2) | IC50 [1] | IC50 [2] | IC50 (Histone deacetylase 8) | GI50 (A549; Homo sapiens, A549, 96 h) | GI50 (HepG2; Homo sapiens, HepG2, 96 h) | GI50 (A549) | GI50 (HepG2) | SMILES |
| --- | --- | --- | --- | --- | --- | --- | --- | --- | --- | --- |
| 0.165 µM | 0.487 µM | 0.391 µM | 0.228 µM | 0.035 µM | > 5 µM | 19.2 µM | 16.7 µM | – | – | CCc1cc(-c2ccc(F)cc2)nn1Cc1ccc(C(=O)NO)cc1 |
| 1.637 µM | 1.19 µM | – | – | 0.643 µM | – | – | – | – | – | Cc1ccc(-c2cc(C(F)(F)F)nn2-c2ccc(S(N)(=O)=O)cc2)cc1 [CELECOXIB] |
| 2.603 µM | 3.74 µM | 1.83 µM | 1.43 µM | 1.06 µM | > 5 µM | > 100 µM | 88 µM | – | – | O=C(CCCNC(=O)c1cc(-c2ccc(F)cc2)[nH]n1)NO |
| 1.139 µM | 0.836 µM | 0.919 µM | 0.736 µM | 0.359 µM | > 5 µM | > 100 µM | > 100 µM | – | – | Cc1ccc(-c2cc(C(F)(F)F)nn2-c2ccc(C(=O)NO)cc2)cc1 |
| 1.46 µM | 1.07 µM | 0.635 µM | 0.816 µM | 0.54 µM | > 5 µM | 29.3 µM | 24 µM | – | – | Cc1ccc(-c2cc(C(F)(F)F)nn2CCc2ccc(C(=O)NO)cc2)cc1 |
| 0.476 µM | 0.541 µM | 0.362 µM | 0.29 µM | 0.107 µM | > 5 µM | 15.2 µM | 16.8 µM | – | – | CCCc1cc(-c2ccc(F)cc2)nn1Cc1ccc(C(=O)NO)cc1 |
| > 5 µM | > 5 µM | > 5 µM | > 5 µM | 0.42 µM | > 5 µM | – | – | – | – | O=C(NO)c1ccc(Cn2nc(Cc3ccccc3)cc2-c2ccc(F)cc2)cc1 |
| > 5 µM | > 5 µM | > 5 µM | > 5 µM | > 5 µM | > 5 µM | 46.9 µM | 76 µM | – | – | O=C(CCNC(=O)c1cc(-c2ccc(F)cc2)[nH]n1)NO |
| – | – | – | – | – | – | – | – | 5.02 µM | 22 µM | O=C(CCCCCCC(=O)Nc1ccccc1)NO [VORINOSTAT] |
| 1.028 µM | 1.88 µM | 0.763 µM | 0.619 µM | 0.326 µM | > 5 µM | – | – | – | – | O=C(NO)c1ccc(Cn2nc(-c3ccc(F)cc3)cc2Cc2ccccc2)cc1 |
| 0.033 µM | 0.11 µM | 0.047 µM | 0.021 µM | 0.016 µM | > 5 µM | 15.5 µM | 8.58 µM | – | – | Cc1ccc(-c2cc(C(F)(F)F)n(Cc3ccc(C(=O)NO)cc3)n2)cc1 |
| 0.058 µM | 0.066 µM | 0.042 µM | 0.036 µM | 0.029 µM | 3.71 µM | 7.09 µM | 47.6 µM | – | – | O=C(CCCCCNC(=O)c1cc(-c2ccc(F)cc2)[nH]n1)NO |
| 0.016 µM | 0.43 µM | 0.135 µM | 0.092 µM | 0.036 µM | > 5 µM | 23.2 µM | 16.5 µM | – | – | Cc1cc(-c2ccc3c(c2)OCO3)n(Cc2ccc(C(=O)NO)cc2)n1 |
| 0.043 µM | 0.079 µM | 0.04 µM | 0.035 µM | 0.022 µM | 2.95 µM | 1.98 µM | 23.2 µM | – | – | O=C(CCCCCCNC(=O)c1cc(-c2ccc(F)cc2)[nH]n1)NO |
| 0.121 µM | 0.352 µM | 0.549 µM | 0.08 µM | 0.078 µM | > 5 µM | > 100 µM | 27.6 µM | – | – | Cc1ccc(-c2cc(C(F)(F)F)n(CCc3ccc(C(=O)NO)cc3)n2)cc1 |
| 0.022 µM | 0.038 µM | 0.017 µM | 0.009 µM | 0.001 µM | > 5 µM | 20.2 µM | 38.1 µM | – | – | O=C(NO)c1ccc(CNC(=O)c2cc(-c3ccc(F)cc3)[nH]n2)cc1 |
| 0.022 µM | 0.694 µM | 0.076 µM | 0.053 µM | 0.029 µM | > 5 µM | 12.4 µM | 13.3 µM | – | – | Cc1ccc(-c2cc(C)nn2Cc2ccc(C(=O)NO)cc2)cc1 |
| 0.644 µM | 1.04 µM | 0.883 µM | 0.671 µM | 0.275 µM | > 5 µM | > 100 µM | > 100 µM | – | – | O=C(CCCCNC(=O)c1cc(-c2ccc(F)cc2)[nH]n1)NO |
| 0.231 µM | 0.925 µM | 1.22 µM | 0.128 µM | 0.027 µM | > 5 µM | 10.6 µM | 7.5 µM | – | – | Cc1ccc(-c2cc(C(F)(F)F)nn2Cc2ccc(C(=O)NO)cc2)cc1 |
| 0.013 µM | 0.133 µM | 0.041 µM | 0.026 µM | 0.007 µM | > 5 µM | 11.2 µM | 21.2 µM | – | – | Cc1ccc(-c2cc(C)n(Cc3ccc(C(=O)NO)cc3)n2)cc1 |
| 0.008 µM | 0.024 µM | 0.04 µM | 0.036 µM | 0.005 µM | > 5 µM | 28.1 µM | 20.8 µM | – | – | Cc1cc(-c2ccc3c(c2)OCO3)nn1Cc1ccc(C(=O)NO)cc1 |
| 1.792 µM | 3.61 µM | 1.5 µM | 1.84 µM | 0.069 µM | > 5 µM | 16.7 µM | 7.76 µM | – | – | CCc1cc(-c2ccc(F)cc2)n(Cc2ccc(C(=O)NO)cc2)n1 |
| 3.827 µM | > 5 µM | 2.88 µM | 1.94 µM | 0.167 µM | > 5 µM | 16 µM | 6.66 µM | – | – | CCCc1cc(-c2ccc(F)cc2)n(Cc2ccc(C(=O)NO)cc2)n1 |
| 0.04 µM | 0.48 µM | 0.114 µM | 0.069 µM | 0.008 µM | > 5 µM | 11.4 µM | 30 µM | – | – | Cc1cc(-c2ccc(F)cc2)nn1Cc1ccc(C(=O)NO)cc1 |
